Screening results as filed in PubChem BioAssay.
ASAP1 inh = ASAP1 ArfGAP inhibition | ASAP1-stimulated ARF1 GTP hydrolysis, GDP FP detection | inhibition, % at 16.5 µM | Q9ULH1 | AID 624377 | 360,000 compounds, 0.19% hits; in the data active means inhibition above about 25%;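 further: 0% = vehicle with enzyme and substrate and 100% = no enzyme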
Target sequence (Q9ULH1 325-724 limits assumed): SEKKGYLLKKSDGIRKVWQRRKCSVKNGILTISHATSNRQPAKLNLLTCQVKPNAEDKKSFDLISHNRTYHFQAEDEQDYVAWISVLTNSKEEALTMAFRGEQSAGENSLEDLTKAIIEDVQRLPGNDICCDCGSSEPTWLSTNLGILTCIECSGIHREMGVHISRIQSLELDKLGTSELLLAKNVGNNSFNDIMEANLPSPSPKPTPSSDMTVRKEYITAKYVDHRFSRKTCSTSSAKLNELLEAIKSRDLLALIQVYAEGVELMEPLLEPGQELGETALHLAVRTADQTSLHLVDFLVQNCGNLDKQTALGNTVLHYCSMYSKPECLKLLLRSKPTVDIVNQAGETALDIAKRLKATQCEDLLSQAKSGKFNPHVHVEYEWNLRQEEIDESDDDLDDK
SMARCA2 act = activators of SMARCA2 function | MG213 cells, MMTV-luciferase reporter, dexamethasone, overnight | activation, % at 9.1 µM | 370,000 compounds, 1% hits | AID 652017; in the data active means activation above about 7.8%;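 further: 0% = vehicle wells and 100% = reference activator wells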
esBAF inh = inhibitors of esBAF chromatin remodeling in mouse ES cells; Bmi1-luciferase knock-in reporter, 24 h; 100% = twice the neutral-well signal; reporter increase, % at 12.5 µM; 350,000 compounds, 2% hits; AID 602393; in the data active means activation above about 40%;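 further: 0% = median of the plate's neutral control wells and 100% = double that signal; a rise in the Bmi1 reporter signal indicates esBAF inhibition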
ARFGAP1 inhibitor = rat ARFGAP1 inhibition; Q62848; Arfgap1-stimulated ARF1 GTP hydrolysis, GDP FP detection; inhibition, % at 16.5 µM; 360,000 compounds, 0.26% hits;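 active means inhibition above a per-plate limit, mean inhibition of low control wells plus 3 SD, cut at about 25% in these data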;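 further: 0% = DMSO wells with enzyme and 100% = wells lacking Arfgap1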
Target sequence (Q62848 1-136 limits assumed): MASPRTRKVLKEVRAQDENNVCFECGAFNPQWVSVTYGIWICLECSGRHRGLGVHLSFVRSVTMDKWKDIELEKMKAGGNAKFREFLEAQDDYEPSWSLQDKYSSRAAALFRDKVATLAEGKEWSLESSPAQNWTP
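material = rat Arfgap1 catalytic domain, aa 1-136 | also added = human ARF1(Δ1-17)-GTP substrate | compound dosing = one concentration, 16.5 µM, DMSO 1.26% | times = GTP hydrolysis reaction 2 h at 25 °C | measured by = FP, GDP Alexa 633 tracer displaced from anti-GDP antibody, 620/688 nm | evaluation = percent inhibition of Arfgap1-stimulated GTP hydrolysis | replication = single well per compound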
Active calls of the source: *; u = inconclusive; x = no result given. Sampled rows, rich in hits. Any-hit rate of the full collection: about 2.6%.

SMILES	ASAP1 inh	SMARCA2 act	esBAF inh	ARFGAP1 inhibitor
COc1cc(/C=N/N(C)c2ccccc2)cc(Cl)c1O	4	2	50*	-2
COC(=O)[C@H](C)[C@@H]1C[C@@]1(C)[C@@H](NC(=O)OCc1ccccc1)c1ccccc1	-1	-1	8	-2
O=C(Nc1ccccc1F)c1ccc2sc([C@H]3C[C@H](O)[C@@H](CO)O3)nc2c1	-7	-3	55*	3
C/C(=N/NC(=O)c1ccoc1C)C12CC3CC(CC(C3)C1)C2	7	7	57*	-2
CCC(=O)N(C)C[C@H]1Oc2cc(C#CC3CCCC3)ccc2S(=O)(=O)N([C@@H](C)CO)C[C@@H]1C	x	x	3	x
NC(=O)C1CCN(Cc2nc(-c3cccs3)no2)CC1	-7	-3	-1	-3
Clc1ccccc1CSc1ncn(-c2ccccc2)n1	-3	5	67*	1
COc1ccc(-c2ccc([C@@H]3[C@@H](CO)N(C(=O)NC4CCCC4)[C@H]3C#N)cc2)cc1	x	x	3	x
Fc1ccc(-c2ccc3c(n2)CCCN3Cc2ccccn2)cc1	-1	3	x	13
CC(=O)c1ccc(NC(=O)CN(c2c(C)cccc2C)S(C)(=O)=O)cc1	-6	5	56*	-7
OC[C@@H]1CC[C@@H](Cc2ccc(-c3ccccc3)cc2)O1	-1	4	68*	5
CCOc1ccc2nc(SC(C)C(N)=O)[nH]c2c1 (configuration not stated)	13	7.9*	6	-9
Cc1ccc2nc3ccc(N4CCN(C)CC4)nn3c(=O)c2c1	-2	6	49*	3
CC(C)c1ccc2c(c1)C1(NN=C(c3ccccc3)S1)C(=O)N2 (configuration not stated)	10	1	87*	-1
COC(=O)c1ccc(COc2cc(C)ccc2C)o1	-7	0	70*	-2
Cc1ccc(-c2nc3ccccc3[nH]2)cc1NC(=O)c1ccco1	1	5	37	-3
C[C@@H]1CCCCO[C@@H](CN(C)Cc2ccc3c(c2)OCO3)[C@@H](C)CN([C@@H](C)CO)C(=O)c2cc(NC(=O)Nc3ccc(F)cc3)ccc2O1	x	x	5	x
O=C(C[C@H]1C[C@@H]2c3cc(NC(=O)CC4CC4)ccc3O[C@@H]2[C@H](CO)O1)NCc1ccccc1F	x	x	-4	x
C[C@@H]1CCCCO[C@@H](CN(C)C(=O)Nc2ccc3c(c2)OCO3)[C@@H](C)CN([C@H](C)CO)C(=O)c2cc(NC(=O)c3ccncc3)ccc2O1	x	x	-7	x
C[C@@H]1CN([C@@H](C)CO)C(=O)c2cc(C#CCN(C)C)cnc2O[C@@H]1CN(C)C(=O)c1cnccn1	x	x	-5	x
Cc1cc(C(=O)CSc2nnnn2-c2ccccc2)c(C)n1-c1ccc2c(c1)OCO2	-6	-2	x	6
CCCCN(CC)C(=O)c1cc2cc3ccc(OC)cc3nc2o1	1	2	88*	7
Clc1ccc(OCCCN2CCCC2)cc1Cl	-3	7.8*	x	6
O=C(/C=C/c1ccccc1)Nc1cccc(C(=O)NCCc2ccccc2)c1	4	1	62*	-4
O=C(O)c1ccc(N/N=C/c2cn(Cc3ccccc3F)c3ccccc23)cc1	5	2	54*	11
SMILES	ASAP1 inh	SMARCA2 act	esBAF inh	ARFGAP1 inhibitor
COc1ccc(-c2nnc(NC(=O)C(C)C)s2)c(OC)c1	11	3	42*	1
C[C@@H]1CN([C@H](C)CO)C(=O)c2cc(C#CCN(C)C)cnc2O[C@H]1CN(C)C(=O)Cc1cccnc1	x	x	1	x
CCc1ccccc1NC(=O)c1cnc2scc(C)n2c1=O	6	-5	56*	-10
Cn1c(C(=O)N2CCc3ccccc3C2)cc2oc3ccccc3c21	x	x	55*	x
C[C@@H]1CCCCO[C@H](CN(C)C(=O)CCCN(C)C)[C@H](C)CN([C@@H](C)CO)C(=O)c2cc(NC(=O)Nc3ccc(C(F)(F)F)cc3)ccc2O1	x	x	-7	x
CCC(=O)N[C@@H]1C=C[C@H](CC(=O)NCc2ccccc2F)O[C@H]1CO	x	x	5	x
CN(C(=O)c1cc(COc2ccc(F)cc2Cl)on1)C1CCOC1 (configuration not stated)	-12	-1	14	-8
CNc1cccc(-c2cccc(O)c2)n1	12	0	53*	2
Cc1ccccc1OCc1nc2c3cnn(C)c3ncn2n1	-11	4	66*	2
C[C@H](CO)N1C[C@H](C)[C@@H](CN(C)C(=O)Nc2ccc(C(F)(F)F)cc2)Oc2ncc(-c3ccc(C#N)cc3)cc2C1=O	x	x	2	x
O=C(Nc1ccccc1)N(O)c1ccc(Cl)cc1	-2	3	68*	1
Brc1cccc(-c2nc3ccc(Br)cn3c2Cc2ccsc2)c1	0	1	63*	1
CCCC(=O)c1ccc(N2CCCC2)c(F)c1	0	0	u	-15
CCCC#Cc1cnc2c(c1)C(=O)N([C@H](C)CO)C[C@@H](C)[C@H](CN(C)C(=O)C1CCC1)O2	x	x	2	x
C[C@@H]1CCCCO[C@H](CN(C)C(=O)Nc2ccc3c(c2)OCO3)[C@@H](C)CN([C@H](C)CO)C(=O)c2cc(NS(=O)(=O)c3ccccc3)ccc2O1	x	x	-3	x
CN(C)c1ccc(C(O)c2cc3ccccc3s2)cc1 (configuration not stated)	-13	-1	52*	0
COCC(=O)Nc1ccc2c(c1)C(=O)N(C)C[C@@H](OC)[C@@H](C)CN(C(=O)c1ccncc1)[C@H](C)CO2	x	x	-3	x
O=C(Nc1ccccc1)c1cc(C2CCCCN2S(=O)(=O)c2cccs2)on1 (configuration not stated)	-1	1	82*	3
CCN1C(=O)[C@H]2[C@@H](c3ccc(C)cc3)N3C(=O)N(c4ccccc4)C(=O)[C@@]3(CC)[C@H]2C1=O	-3	3	14	-1
Cc1cc(C(=O)COC(=O)c2ccc(Cl)c(S(N)(=O)=O)c2)c(C)n1C1CC1	-6	3	78*	4
COc1ccc(C=C(C(=O)O)c2ccc(OC)cc2)cc1	-7	6	52*	-5
COCCNC(=O)c1ccc2c3n(nc2c1)-c1ccccc1CO3	4	7	53*	-8
O=C(C[C@H]1CC[C@H](NC(=O)C2CCC2)[C@@H](CO)O1)NC1CCCCC1	x	x	2	x
CCn1c(SCC(=O)c2ccc(O)c(O)c2)nnc1-c1ccccc1	0	2	45*	3
CCC(=O)Nc1ccc2c(c1)C(=O)N(C)[C@H]1CC[C@H](CC(=O)NCCOC)O[C@H]1CO2	x	x	4	x
Cc1cc(CNC(=O)c2cc(COc3ccc(F)c(F)c3)on2)nn1C	-11	3	65*	1
Cc1noc(C)c1COC(=O)c1cc(C)n(-c2ccccc2)c1C	0	3	80*	7
CCCC(=O)C1=C(O)C(C(=O)OC)C(C)(C)CC1=Nc1ccc(N)cc1 (configuration not stated)	-5	2	0	13
